Test results published in ChEMBL document CHEMBL1157317, “Vanillic acid glycoside and quinic acid derivatives from Gardeniae Fructus” (J Nat Prod, 2006).
Values after ≈ are worked out from the molar mass of the structure shown.

Key:
[1] = Antioxidant activity assessed as superoxide anion scavenging activity by xanthine oxidase oxidation system relative to control; assay type: functional
Summary of the method: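 Superoxide produced by xanthine oxidase (1.4 × 10-8 units) with 0.1 mM xanthine in 40 mM sodium carbonate buffer pH 10.2 containing 0.1 mM EDTA, 50 µg/mL BSA and […]; 20 min at 25 °C, stopped with CuCl2. Formazan read at 560 nm; IC50 as concentration scavenging 50% of superoxide.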

[2] = tested on: Radical scavenging activity; experiment: Antioxidant activity assessed as DPPH free radical scavenging activity relative to control; assay type: functional
Summary of the method: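 Test samples in EtOH mixed with 100 µM ethanolic DPPH, incubated 30 min at 37 °C; absorbance read at 515 nm. Percent inhibition calculated against ethanol-treated control; IC50 taken as concentration scavenging 50% of DPPH radicals.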

[3] = biological target: Human immunodeficiency virus type 1 integrase (Human immunodeficiency virus 1, UniProt Q7ZJM1); experiment: Inhibition of HIV1 recombinant integrase expressed in Escherichia coli
Human immunodeficiency virus type 1 integrase, sequence (Q7ZJM1 whole entry): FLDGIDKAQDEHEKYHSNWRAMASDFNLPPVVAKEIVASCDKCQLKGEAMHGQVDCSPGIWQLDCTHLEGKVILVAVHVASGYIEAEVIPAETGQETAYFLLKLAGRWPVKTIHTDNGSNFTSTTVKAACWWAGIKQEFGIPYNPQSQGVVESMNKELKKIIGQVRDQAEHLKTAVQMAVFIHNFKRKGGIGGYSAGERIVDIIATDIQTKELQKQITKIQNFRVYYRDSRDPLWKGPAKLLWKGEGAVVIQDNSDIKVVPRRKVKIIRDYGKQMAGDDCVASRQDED

[4] = Antioxidant activity assessed as inhibition of 2,2'-azobis(2-amidinopropane)dihydrochloride-induced lipid peroxidation at 3.125 ug/ml by ferric thiocyanate system relative to control; assay type: functional
Summary of the method: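 Linoleic acid emulsified in Tween, peroxidation induced by AAPH; oxidation followed by ferric thiocyanate method.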

Compound	IC50 [1]	IC50 [2]	IC50 [3]	inhibition [4]
O=C(/C=C/c1ccc(O)c(O)c1)O[C@H]1[C@H](O)C[C@](O)(C(=O)O)C[C@H]1OC(=O)/C=C/c1ccc(O)c(O)c1	3.3 µg/mL (≈ 6.39 µM)	5.9 µg/mL (≈ 11.4 µM)	10.5 µM	51.7%
O=C(/C=C/c1ccc(O)c(O)c1)O[C@@H]1C[C@](O)(C(=O)O)C[C@@H](OC(=O)/C=C/c2ccc(O)c(O)c2)[C@H]1O	2.9 µg/mL (≈ 5.62 µM)	5.6 µg/mL (≈ 10.8 µM)	11.4 µM	51.5%
CCOC(=O)[C@@]1(O)C[C@@H](OC(=O)/C=C/c2ccc(O)c(O)c2)[C@H](O)[C@H](OC(=O)/C=C/c2cc(OC)c(O)c(OC)c2)C1	2.7 µg/mL (≈ 4.59 µM)	9.5 µg/mL (≈ 16.1 µM)	80.5 µM	53.8%
CCOC(=O)[C@]1(O)C[C@@H](O)[C@@H](OC(=O)/C=C/c2cc(OC)c(O)c(OC)c2)[C@H](OC(=O)/C=C/c2ccc(O)c(O)c2)C1	2 µg/mL (≈ 3.4 µM)	6.1 µg/mL (≈ 10.4 µM)	73.9 µM	54.9%
COC(=O)[C@]1(O)C[C@@H](O)[C@@H](OC(=O)/C=C/c2cc(OC)c(O)c(OC)c2)[C@H](OC(=O)/C=C/c2ccc(O)c(O)c2)C1	1.8 µg/mL (≈ 3.13 µM)	8.3 µg/mL (≈ 14.4 µM)	33.8 µM	56%
COC(=O)[C@@]1(O)C[C@@H](OC(=O)/C=C/c2ccc(O)c(O)c2)[C@H](O)[C@H](OC(=O)/C=C/c2cc(OC)c(O)c(OC)c2)C1	2.2 µg/mL (≈ 3.83 µM)	8.5 µg/mL (≈ 14.8 µM)	41.1 µM	54.7%
COc1cc(C(=O)O)ccc1O[C@@H]1O[C@H](COC(=O)/C=C/c2cc(OC)c(O)c(OC)c2)[C@@H](O)[C@H](O)[C@H]1O	46.3 µg/mL (≈ 86.3 µM)	22.7 µg/mL (≈ 42.3 µM)	> 186 µM	38.4%
O=C1O[C@H]([C@@H](O)CO)C(O)=C1O [ASCORBIC ACID]	> 50 µg/mL	5.5 µg/mL (≈ 31.2 µM)		44.1%
O=C(O)/C=C/c1ccc(O)c(O)c1 [CAFFEIC ACID]	0.5 µg/mL (≈ 2.78 µM)	3.2 µg/mL (≈ 17.8 µM)		54.1%
CCOC(=O)[C@]1(O)C[C@@H](O)[C@@H](O)[C@H](OC(=O)/C=C/c2ccc(O)c(O)c2)C1 [ETHYL CHLOROGENATE]	1 µg/mL (≈ 2.62 µM)	7.1 µg/mL (≈ 18.6 µM)	116 µM	51.1%
COC(=O)C1=CO[C@@H](O[C@@H]2O[C@H](CO)[C@@H](O)[C@H](O)[C@H]2O)[C@@H]2C(CO)=CC[C@H]12 [GENIPOSIDE]	> 50 µg/mL	> 50 µg/mL	> 257 µM	2%
O=C(O)C1=CO[C@@H](O[C@@H]2O[C@H](CO)[C@@H](O)[C@H](O)[C@H]2O)[C@@H]2C(CO)=CC[C@H]12 [GENIPOSIDIC ACID]	> 50 µg/mL	> 50 µg/mL	> 267 µM	4.8%
O=c1c(O[C@@H]2O[C@H](CO)[C@@H](O)[C@H](O)[C@H]2O)c(-c2ccc(O)c(O)c2)oc2cc(O)cc(O)c12 [ISOQUERCETIN]	3.4 µg/mL (≈ 7.32 µM)	16.6 µg/mL (≈ 35.7 µM)		49.9%
O=C(O)c1ccc(O)c(O)c1 [PROTOCATECHUIC ACID]	13 µg/mL (≈ 84.3 µM)	6.9 µg/mL (≈ 44.8 µM)		38.1%
O=c1c(O)c(-c2ccc(O)c(O)c2)oc2cc(O)cc(O)c12 [QUERCETIN]	> 50 µg/mL	5.9 µg/mL (≈ 19.5 µM)		54.2%
Oc1ccc(/C=C/c2cc(O)cc(O)c2)cc1 [RESVERATROL]	37.9 µg/mL (≈ 166 µM)	17.1 µg/mL (≈ 74.9 µM)		39.1%
VITAMIN E [listing 1 of 2 here]	> 50 µg/mL	9.4 µg/mL		
VITAMIN E [listing 2 of 2 here]				61.2%
